This is an account of results in ChEMBL document CHEMBL1149249 (J Med Chem, 2004).

For one data set, the target named is T1, Adenosine receptor A1 (Rattus norvegicus, UniProt P25099).
T1 sequence (P25099 whole entry): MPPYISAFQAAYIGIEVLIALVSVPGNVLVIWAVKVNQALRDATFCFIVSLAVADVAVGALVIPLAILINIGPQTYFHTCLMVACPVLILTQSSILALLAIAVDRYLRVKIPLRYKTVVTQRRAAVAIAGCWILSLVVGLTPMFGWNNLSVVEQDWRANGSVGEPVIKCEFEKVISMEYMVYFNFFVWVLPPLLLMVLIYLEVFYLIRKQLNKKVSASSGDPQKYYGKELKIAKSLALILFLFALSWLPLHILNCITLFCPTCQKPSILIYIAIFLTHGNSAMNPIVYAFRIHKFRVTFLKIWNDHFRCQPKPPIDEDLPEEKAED
Description: Displacement of [3h]DPCPX from adenosine A receptor in rat cerebral cortex membrane.

For data set [1], the system named is Mus musculus. Kind of data set: Reduction of haloperidol-induced catalepsy in orally dosed CD1 mouse. Conditions: CD1, po. The data set is classed as functional. In outline:
(§1)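 Male CD-1 mice (25–30 g) received haloperidol 3 mg/kg sc. Bar test used a 4.5 cm high, 1 cm bar with a 120 s cutoff, measured every 30 min. Once baseline catalepsy was stable (about 3 h), compound or vehicle was given by oral gavage. Catalepsy was then scored every 30 min for 2 h. Analysis was one-way ANOVA with Dunnett's post hoc test.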

Another data set concerns the target Adenosine receptor A2a (Rattus norvegicus, UniProt P30543). Description: Displacement of [3H]ZM241385 from adenosine A2A receptor in rat brain membrane. The data set is classed as cell membranes. (In general: In a radioligand displacement assay an active substance lowers the binding of a labelled ligand.)
The next data set relates to Rattus norvegicus. Kind of data set: Reduction of haloperidol-induced catalepsy in orally dosed Sprague-Dawley rat. The format is functional. Conditions: po. Put shortly: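 Male Sprague–Dawley rats (225–275 g) were given haloperidol 1 mg/kg, with bar tests every 30 min (1 cm bar, 10 cm high, 120 s maximum). After a stable cataleptic baseline at about 3 h, compound or vehicle was dosed by oral gavage. The bar test was repeated every 30 min for 2 h. Data were analyzed by one-way ANOVA with Dunnett's test.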

Data set [2] can be described thus: Metabolic stability in rat liver microsomes at 2 uM after 15 mins. The format is ADME, Microsome. Conditions: read-out: Stability. In outline: (§2)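 Test compound at 2 μM final was incubated at 37 °C with shaking in Sprague–Dawley rat liver microsomes in 66 mM potassium phosphate pH 7.4. An NADP+/glucose-6-phosphate/MgCl2/G6P dehydrogenase regenerating system was present. Aliquots taken at 0, 15, 30 and 60 min were quenched in acetonitrile containing DPCPX internal standard. Percent parent remaining was measured by LC/MS.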
(In general: Liver microsomes are a subcellular fraction often used to study metabolism.)

The nature of data set [3]: Metabolic stability in rat liver microsome at 2 uM after 60 mins. The data set is classed as ADME. Conditions: liver microsomes, read-out: Stability. In outline: as §2
Data set [4] can be described thus: Metabolic stability in rat liver microsome at 2 uM after 30 mins. The format is ADME. Conditions: liver microsomes, read-out: Stability. Put shortly: as §2
For data set [5], the system named is Mus musculus. Kind of data set: Reduction of haloperidol-induced catalepsy in CD1 mouse within 30 mins at 3 mg/kg, po. Set-up: scale not given: the % may be the effect or the level left. The data set is classed as functional. In outline: as §1

Adenosine receptor A2a, sequence (P30543 whole entry): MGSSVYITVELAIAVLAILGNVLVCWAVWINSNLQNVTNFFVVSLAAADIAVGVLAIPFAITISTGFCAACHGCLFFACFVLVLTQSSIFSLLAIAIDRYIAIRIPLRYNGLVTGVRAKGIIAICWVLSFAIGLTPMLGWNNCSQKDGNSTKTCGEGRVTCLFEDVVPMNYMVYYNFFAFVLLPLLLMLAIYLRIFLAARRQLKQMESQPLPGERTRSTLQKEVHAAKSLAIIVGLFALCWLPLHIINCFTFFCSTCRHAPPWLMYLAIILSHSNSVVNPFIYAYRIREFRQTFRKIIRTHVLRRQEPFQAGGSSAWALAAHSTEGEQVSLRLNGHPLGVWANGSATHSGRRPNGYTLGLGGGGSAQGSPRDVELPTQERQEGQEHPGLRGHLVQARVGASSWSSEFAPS

Consider `Nc1nc(NC[C@H]2CCCN2Cc2c(F)cccc2F)nc2nc(-c3ccco3)nn12`, for which the Ki (commonly a dissociation constant, usually derived from enzyme kinetics or from competition with a known ligand) is reported as 427 nM (antagonist) on Adenosine receptor A1 and 3.6 nM (antagonist) at Adenosine receptor A2a. In addition, the ED50 with Mus musculus [1] and in the data set on Rattus norvegicus was 10 mg/kg in each case.
Take `Cn1nc(C(F)(F)F)c(CN2CCN(c3nc(N)n4nc(-c5ccco5)nc4n3)CC2)c1Cl`: the ED50 with Mus musculus [1] and with Rattus norvegicus was 3 mg/kg in each case. Moreover, the remaining at 0.25 h, 2 µM in data set [2] is 14%.
As for `Nc1nc(N2CCN3CCC[C@@H]3C2)nc2nc(-c3ccco3)nn12`, the Ki is 1200 nM at Adenosine receptor A1 and 30 nM (antagonist) at Adenosine receptor A2a. Also, the remaining at 1 h, 2 µM in data set [3] stood at 61%. In addition, the remaining at 0.25 h, 2 µM in data set [2] was 67%. In data set [4], the remaining at 0.5 h, 2 µM is 75%.
For `Nc1nc(N2CCN3CCC[C@H]3C2)nc2nc(-c3ccco3)nn12`, in that order: > 500 nM, 46 nM (antagonist), 36%, 69% and 54%.
Turning to `Nc1nc(N2CCN3C[C@@H](COc4ccc5ncccc5c4)CC[C@H]3C2)nc2nc(-c3ccco3)nn12`, the Ki on Adenosine receptor A1 is 3500 nM; on Adenosine receptor A2a it was 0.6 nM (antagonist). Moreover, the remaining at 1 h, 2 µM in data set [3] was found to be 16%. Besides, the remaining at 0.25 h, 2 µM in data set [2] came out at 42%. In addition, in data set [4], the remaining at 0.5 h, 2 µM was 25%.
With `Nc1nc(N2CCN3[C@@H](CO)CCC[C@H]3C2)nc2nc(-c3ccco3)nn12` (racemic), the Ki at Adenosine receptor A1 was 1300 nM; on Adenosine receptor A2a it was 3 nM (antagonist).
For `Nc1nc(N2CCN3C[C@H](COc4ccccc4)CC[C@H]3C2)nc2nc(-c3ccco3)nn12` (racemic), in that order: > 500 nM and 53 nM (antagonist).
For the compound `Nc1nc(N2CCN3C[C@H](CO)CC[C@H]3C2)nc2nc(-c3ccco3)nn12` (racemic), the Ki at Adenosine receptor A1 is 6100 nM; at Adenosine receptor A2a, 71 nM (antagonist).
As for `Nc1nc(N2CCN3[C@@H](CO)CCC[C@H]3C2)cc2nc(-c3ccco3)nn12` (racemic), the Ki at Adenosine receptor A1 is > 500 nM; at Adenosine receptor A2a, 110 nM (antagonist).
For `Nc1nc(N2CCN3CCCCC3C2)cc2nc(-c3ccco3)nn12` (racemic), in that order: > 500 nM and 140 nM (antagonist).
`Nc1nc(NC[C@@H]2CC[C@@H]3CN(c4ncccn4)CCN3C2)nc2nc(-c3ccco3)nn12` (racemic): the Ki was 1600 nM on Adenosine receptor A1 and 0.3 nM (antagonist) on Adenosine receptor A2a. For the same compound, the remaining at 1 h, 2 µM in data set [3] was found to be 43%. In addition, in data set [2], the remaining at 0.25 h, 2 µM turned out to be 89%. In addition, the remaining at 0.5 h, 2 µM in data set [4] worked out at 65%.
Take `Nc1nc(N2CCN3C[C@@H](COc4ccccc4)CC[C@H]3C2)nc2nc(-c3ccco3)nn12` (racemic): the Ki is > 500 nM at Adenosine receptor A1 and 21 nM (antagonist) on Adenosine receptor A2a.
For `COc1ccc(OC[C@H]2CC[C@H]3CN(c4nc(N)n5nc(-c6ccco6)nc5n4)CCN3C2)cc1` (racemic), in that order: > 500 nM and 35 nM (antagonist).
In the case of `Nc1nc(N2CCN3C[C@@H](COc4ccccc4F)CC[C@H]3C2)nc2nc(-c3ccco3)nn12` (racemic), the Ki at Adenosine receptor A1 was > 500 nM; on Adenosine receptor A2a it was 0.9 nM (antagonist).
For `Nc1nc(N2CCN3C[C@@H](COc4ccc(F)cc4)CC[C@H]3C2)nc2nc(-c3ccco3)nn12` (racemic), in that order: > 500 nM and 4 nM (antagonist).
For the compound `Nc1nc(N2CCN3C[C@@H](CO)CC[C@H]3C2)cc2nc(-c3ccco3)nn12` (racemic), the Ki on Adenosine receptor A1 was > 500 nM; on Adenosine receptor A2a, 96 nM (antagonist). In addition, in data set [3], the remaining at 1 h, 2 µM stood at 85%. In data set [2], the remaining at 0.25 h, 2 µM came to 100%. Also, the Activity in the data set on Mus musculus [5] is reported as >50%. Further, the remaining at 0.5 h, 2 µM in data set [4] was found to be 100%.
`Nc1nc(N2CCN3C[C@@H](COc4cccc(F)c4)CC[C@H]3C2)nc2nc(-c3ccco3)nn12` (racemic): the values for the Ki at Adenosine receptor A1 and on Adenosine receptor A2a were 3300 nM and 0.2 nM (antagonist), respectively. In addition, the remaining at 1 h, 2 µM in data set [3] came out at 12%. The remaining at 0.25 h, 2 µM in data set [2] was 57%. Moreover, the remaining at 0.5 h, 2 µM in data set [4] came out at 36%.
For `Nc1cc(N2CCN3C[C@@H](CO)CC[C@H]3C2)nc2nc(-c3ccco3)nn12` (racemic), in that order: > 500 nM, 230 nM (antagonist), 51%, 97% and 81%.
In the case of `Nc1cc(N2CCN3C[C@@H](COc4ccccc4)CC[C@H]3C2)nc2nc(-c3ccco3)nn12` (racemic), the Ki at Adenosine receptor A1 was > 500 nM; at Adenosine receptor A2a, 45 nM (antagonist).
For `Nc1cc(N2CCN3CCCCC3C2)nc2nc(-c3ccco3)nn12` (racemic), in that order: > 500 nM and 38 nM (antagonist).
For the compound `Nc1nc(N2CCN3[C@@H](COc4ccccc4)CCC[C@H]3C2)nc2nc(-c3ccco3)nn12` (racemic), the Ki at Adenosine receptor A1 was > 500 nM; on Adenosine receptor A2a, 13 nM (antagonist).
For `Nc1nc(N2CCN3C[C@H](CO)CC[C@H]3C2)cc2nc(-c3ccco3)nn12` (racemic), the results for the Ki at Adenosine receptor A1 and on Adenosine receptor A2a were > 1000 nM and 240 nM (antagonist), respectively.
Consider `Nc1nc(N2CCN3C[C@@H](CO)CC[C@H]3C2)nc2nc(-c3ccco3)nn12` (racemic), for which the Ki at Adenosine receptor A1 is listed as 660 nM (antagonist); at Adenosine receptor A2a, 45 nM (antagonist). For the same compound, the remaining at 1 h, 2 µM in data set [3] was 100%. The remaining at 0.25 h, 2 µM in data set [2] was determined as 100%. In addition, the Activity in the data set with Mus musculus [5] is >50%. Moreover, in data set [4], the remaining at 0.5 h, 2 µM was 100%.
In the case of `Nc1cc(N2CCN3C[C@H](CO)CC[C@H]3C2)nc2nc(-c3ccco3)nn12` (racemic), the results for the Ki on Adenosine receptor A1 and on Adenosine receptor A2a were > 1000 nM and 860 nM (antagonist), respectively.
With `Nc1cc(N2CCN3[C@@H](CO)CCC[C@H]3C2)nc2nc(-c3ccco3)nn12` (racemic), the values for the Ki at Adenosine receptor A1 and at Adenosine receptor A2a were > 500 nM and 610 nM (antagonist), respectively.
For `COc1ccc(OC[C@@H]2CC[C@H]3CN(c4nc(N)n5nc(-c6ccco6)nc5n4)CCN3C2)cc1` (racemic), in that order: > 500 nM and 70 nM (antagonist).
For `NC[C@H]1CC[C@H]2CN(c3nc(N)n4nc(-c5ccco5)nc4n3)CCN2C1` (racemic), in that order: > 500 nM and 16 nM (antagonist).
With `Nc1nc(N2CCN3CCCCC3C2)nc2nc(-c3ccco3)nn12` (racemic), the figures for the Ki on Adenosine receptor A1 and at Adenosine receptor A2a were 860 nM (antagonist) and 12 nM (antagonist), respectively.
